CYP2C9 act: CYP2C9 (human) activation; P11712; recombinant CYP2C9, luciferin-H conversion, luminescence; hits give high values; factor 1 = untreated enzyme, 0 = blocked; activation factor at 5 µM; 1.4% of 96,000 active; AID 1024;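 active = activation factor of 2 or more for CYP2C9 at a 5 µM dose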;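 also: 0 = sulfaphenazole-blocked wells and 1 = vehicle-only wells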
Target sequence (P11712 whole entry, looked up): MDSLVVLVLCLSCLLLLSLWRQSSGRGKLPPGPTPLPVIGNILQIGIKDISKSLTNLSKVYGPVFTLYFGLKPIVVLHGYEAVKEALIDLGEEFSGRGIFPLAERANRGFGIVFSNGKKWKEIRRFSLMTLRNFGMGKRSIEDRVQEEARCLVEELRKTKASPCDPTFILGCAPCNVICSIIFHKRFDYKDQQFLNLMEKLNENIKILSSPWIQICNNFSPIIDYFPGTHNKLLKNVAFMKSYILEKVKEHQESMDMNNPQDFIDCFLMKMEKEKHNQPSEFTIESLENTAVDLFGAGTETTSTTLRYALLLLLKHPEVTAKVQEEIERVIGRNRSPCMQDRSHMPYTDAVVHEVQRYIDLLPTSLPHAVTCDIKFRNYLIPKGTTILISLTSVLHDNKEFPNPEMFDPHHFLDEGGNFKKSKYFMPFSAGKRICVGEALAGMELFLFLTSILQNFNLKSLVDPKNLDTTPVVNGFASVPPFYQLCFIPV
HIV Rev-RRE inh: disrupts HIV-1 Rev binding to RRE RNA; inhibition, % at 8 µM; 0.79% of 97,000 active; Rev peptide-RRE RNA binding, FRET; P05866;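 active = inhibition above the screen-wide mean plus 3 SD, cut at about 35% in these data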;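 also: 0% = median DMSO wells and 100% = median Neomycin B control wells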
Target sequence (P05866 whole entry, looked up): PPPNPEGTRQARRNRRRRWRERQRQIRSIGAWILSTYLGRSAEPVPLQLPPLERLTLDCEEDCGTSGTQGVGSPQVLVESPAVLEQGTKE
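Probe or stimulus: fluorescein-Rev peptide as binding partner; assay system: Cy5-tagged RRE RNA duplex with fluorescein-tagged Rev peptide; timing: 5 min compound–RNA preincubation, then 15 min with peptide, 25 °C; medium: HEPES pH 7.5 buffer with KCl, MgCl2, NaCl and EDTA; signal: fluorescein-to-Cy5 FRET, 480 nm excitation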
CYP2C19 act: increases human CYP2C19 enzyme activity | P33261 | 96,000 tested, under 10 active | AID 1025 | recombinant CYP2C19, luciferin-H EGE luminescence; hits give high values; 0 = fully inhibited enzyme, 1 = untreated enzyme | activation factor at 5 µM;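 active = activation factor of at least 2 at 5 µM in the primary screen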;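 also: 0 = wells with 2.5 mM tranylcypromine and 1 = vehicle-only wells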
CYP2C9 inh: inhibitors of human CYP2C9; P11712; CYP2C9 Supersomes, luciferin-H conversion, luminescence; inhibition, % at 5 µM; 20% of 96,000 active;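 active = blocking of liver enzyme CYP2C9 beyond about 50% at 5 µM, limit read from the data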
Cav3 T inh: inhibitors of human Cav3.2 T-type calcium channel; O95180; Cav3.2-expressing cells, Fluo-4 calcium fluorescence FDSS; hits give low values; B-score at 10 µM; 4% of 100,000 active; AID 449739;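 active = single-dose well whose peak fluorescence ratio is a statistical outlier from its plate by either plate-standardised score or position-corrected B-score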
CYP2C19 inhib: blocks human cytochrome P450 2C19. P33261. CYP2C19 Supersomes, luciferin-H EGE luminescence, 30 min. inhibition, % at 5 µM. 21% of 96,000 active. AID 778;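 active = CYP2C19 inhibition above a set limit at 5 µM in the primary screen, cut at about 50% in these data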;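 also: plate controls were negative control wells for no effect and 2.5 mM tranylcypromine positive control for full effect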
* hit, by the source's call; [ ] = dose if it differs, or a comment. Compounds with a hit are over-represented: about 27% of the library has one in this group of screens.

`c1ccc(-c2nc(-n3ccnc3)nc(-n3ccnc3)n2)cc1` gave CYP2C9 act 0.5, CYP2C19 act 0.4, CYP2C9 inh 49, Cav3 T inh 0.79 and CYP2C19 inhib 56*.
CCOC(=O)C1CCCN(Cc2nc(N)nc(Nc3ccc(OC)cc3)n2)C1 (stereo unspecified) was read as CYP2C9 act 1, HIV Rev-RRE inh 0, CYP2C19 act 0.7, CYP2C9 inh 4, Cav3 T inh 1.6 and CYP2C19 inhib 33.
Screening Cc1ccccc1COC[C@H](CC(C)C)N1CCN(C(=O)c2cccc(C(F)(F)F)c2)CCC1=O returned Cav3 T inh -3.2.
`CC/C(=C\C(=O)c1cccnc1)Nc1ccc(C)c(C)c1` gave CYP2C9 act 0.4, HIV Rev-RRE inh 1, CYP2C19 act 0.3, CYP2C9 inh 58*, Cav3 T inh -1.2 and CYP2C19 inhib 71*.
O=[N+]([O-])c1cc(/C=N/O)ccc1SCc1ccccc1 was read as CYP2C9 act 0.7, HIV Rev-RRE inh -2, CYP2C19 act 0.8, CYP2C9 inh 26, Cav3 T inh -0.19 and CYP2C19 inhib 20.
`Cc1ccc(CC2CC(=O)N(c3nc4ccccc4n3C)C2=O)cc1` (stereo unspecified) gave CYP2C9 act 1.5, HIV Rev-RRE inh 2, CYP2C19 act 0.9, CYP2C9 inh -46, Cav3 T inh -1.3 and CYP2C19 inhib 8.
CCCOC(=O)Nc1cc(OC)c(Cl)cc1OC was read as CYP2C9 act 0.5, HIV Rev-RRE inh 1, CYP2C19 act 0.1, CYP2C9 inh 47, Cav3 T inh -0.59 and CYP2C19 inhib 89*.
CCOc1ccc(-c2nnc(-c3ccncc3)o2)cc1 was read as CYP2C9 act 0.6, HIV Rev-RRE inh -1, CYP2C19 act 0, CYP2C9 inh 44, Cav3 T inh 0.31 and CYP2C19 inhib 99*.
For CCc1ccccc1-n1c(-c2ccncc2)n[nH]c1=S the results were CYP2C9 act 0.3, CYP2C19 act 0.3, CYP2C9 inh 68*, Cav3 T inh 0.38 and CYP2C19 inhib 68*.
C/C(=N\NC(=O)C1CCCN(S(=O)(=O)c2ccccc2)C1)c1ccncc1 (stereo unspecified) was read as CYP2C9 act 0.3, HIV Rev-RRE inh -6, CYP2C19 act 0.5, CYP2C9 inh 69*, Cav3 T inh 4.1* and CYP2C19 inhib 49.
For CCOC(=O)c1c(-c2ccc(C)o2)csc1NC(=O)CSc1nnnn1-c1ccccc1 the results were CYP2C9 act 0, HIV Rev-RRE inh 0, CYP2C19 act 0.2, CYP2C9 inh 96*, Cav3 T inh -2.7 and CYP2C19 inhib 80*.
CC1=CCC2C(=O)N(c3ccc(C(=O)N4CCCCCC4)cc3)C(=O)C2C1 (stereo unspecified) was read as CYP2C9 act 0.7, HIV Rev-RRE inh -4, CYP2C19 act 1, CYP2C9 inh 29, Cav3 T inh 0.0079 and CYP2C19 inhib -4.
Cc1cc(C(F)(F)F)nn1CC(=O)N(C)C1CCCCC1 was read as HIV Rev-RRE inh 3.
For CCOC(=O)N1CCN(c2nc(-c3cccc(OC)c3)cc(C(F)(F)F)n2)CC1 the results were CYP2C9 act 0.5, HIV Rev-RRE inh 6, CYP2C19 act 0.8, CYP2C9 inh 47, Cav3 T inh -2.5 and CYP2C19 inhib 21.
For CC(C)C1Nc2ccc(S(N)(=O)=O)cc2C2C=CCC21 (stereo unspecified) the results were CYP2C9 act 0.7, HIV Rev-RRE inh 3, CYP2C19 act 0.3, CYP2C9 inh 25, Cav3 T inh -0.88 and CYP2C19 inhib 69*.
Screening O=C(O)c1ccccc1C(=O)N1CCN(c2cccc(Cl)c2)CC1 returned HIV Rev-RRE inh 2 and Cav3 T inh 0.32.
`CC(C)(C)OC(=O)CNC(=O)c1nc[nH]c1C(=O)NCC(=O)OC(C)(C)C` gave Cav3 T inh 0.98.
O=C(CSc1nnc(-c2cccs2)n1-c1ccccc1)NCc1ccc2c(c1)OCO2 was read as CYP2C9 act 0.1, HIV Rev-RRE inh 3, CYP2C19 act 0.3, CYP2C9 inh 92*, Cav3 T inh -0.99 and CYP2C19 inhib 68*.
Screening O=c1[nH]c(NCc2ccccc2)nc2c1CCCC2 returned CYP2C9 act 0.7, HIV Rev-RRE inh 10, CYP2C19 act 0.9, CYP2C9 inh 26, Cav3 T inh 0.34 and CYP2C19 inhib 6.
O=C(O)C1C2C=CC(O2)C1C(=O)Nc1ccc(S(=O)(=O)N2CCc3ccccc32)cc1 (stereo unspecified) was read as CYP2C9 act 1.2, HIV Rev-RRE inh 4, CYP2C19 act 0.9, CYP2C9 inh -24, Cav3 T inh 0.35 and CYP2C19 inhib 13.
Screening CCn1c(N)c(C(=O)NC2CCCCC2)sc1=S returned HIV Rev-RRE inh -3 and Cav3 T inh 0.77.
Screening COc1cccc(Cn2nnc(C(=O)Nc3cc(Cl)ccc3OC)c2N)c1 returned CYP2C9 act 2.1*, HIV Rev-RRE inh 12, CYP2C19 act 1, CYP2C9 inh -106, Cav3 T inh -0.034 and CYP2C19 inhib -4.
`Cc1cccc(OCCC(=O)OCC(=O)N2CCc3ccccc32)c1` gave CYP2C9 act 1.5, HIV Rev-RRE inh 14, CYP2C19 act 0.5, CYP2C9 inh -45, Cav3 T inh -0.44 and CYP2C19 inhib 53*.
CC(C)(C)c1ccc(S(=O)(=O)CCc2ccccn2)cc1 was read as CYP2C9 act 0.8, HIV Rev-RRE inh 6, CYP2C19 act 0.3, CYP2C9 inh 20, Cav3 T inh 0.91 and CYP2C19 inhib 68*.
`N#CC(C(=O)Nc1ccc(Cl)c(Cl)c1)=C1Nc2ccccc2N1` gave CYP2C9 act 0.9, HIV Rev-RRE inh 7, CYP2C19 act 1, CYP2C9 inh 7, Cav3 T inh -0.0055 and CYP2C19 inhib 4.
`COc1ccc(CNCc2cc3c(C(C)(C)C)nn(-c4ccccc4)c3[nH]c2=O)cc1` gave CYP2C9 act 0.4, HIV Rev-RRE inh 17, CYP2C19 act 0.6, CYP2C9 inh 59*, Cav3 T inh -1.7 and CYP2C19 inhib 41.
For Cc1ccc2c(c1)c(C)c(C)n2CC(O)Cn1nc(C)c(Br)c1C (stereo unspecified) the results were CYP2C9 act 0, HIV Rev-RRE inh 8, CYP2C19 act 0, CYP2C9 inh 96*, Cav3 T inh -3.3 and CYP2C19 inhib 97*.

Assay outcomes: PubChem BioAssay, several laboratories
